Laboratory results published in publication PMC3575599 (Cell reports, 2013).
Entries after “also recorded” stand apart in the source; their conditions may differ.

How the values were obtained:
mefs = assay: Proliferation of mefs with dox-inducible Chd5 or PHD-mutants; assay type: cell-based, mouse; conditions: for effect on mef proliferation: dox-induced (0.2 μg/ml dox) vs untreated
Procedure, shortened: (§1)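 Mouse Chd5 (wild-type or PHD point mutants) is introduced by retrovirus in a dox-inducible vector, with SK-N-AS cells stably expressing rtTA. Mefs are seeded at 5 × 10^4 cells per 6 cm dish and SK-N-AS at 2.5 × 10^4 cells. Cells grow in DMEM with 100 μg/ml hygromycin B and 0.5 μg/ml puromycin, ±0.2 μg/ml dox. Cells are counted over days in triplicate (Coulter counter or crystal violet); mean ± S.D., two-tailed t-test.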

[1] = test system: Chd5 target gene expression; assay: qRT-PCR of Chd5 target genes in mefs; assay type: cell-based, mouse; conditions: qRT-PCR normalized with actin, with (+) vs without (−) dox
H3 peptide = assay type: binding; conditions: nuclear extracts from mefs; anti-Flag immunoblot
SK-N-AS cells [2] = assay: Differentiation of SK-N-AS cells; assay type: cell-based, human; conditions: for cell morphology / differentiation: SK-N-AS, dox-inducible expression; for MAP2 expression: immunofluorescence, neuronal marker MAP2
unmodified H3 = assay type: binding; conditions: purified Chd5-PHDs or nuclear lysates expressing Flag-tagged Chd5; unmodified H3 peptides
H3K4me0 peptide = assay: Peptide pull-down with recombinant wild-type and mutant PHDs or individual PHDs; assay type: binding; conditions: biotinylated histone peptides; recombinant PHDs of Chd5
SK-N-AS cells [3] = assay: Proliferation of SK-N-AS cells with dox-inducible Chd5 or PHD-mutants; assay type: cell-based, human; conditions: for reduction of SK-N-AS proliferation: dox-induced; for effect on SK-N-AS proliferation: dox-induced (0.2 μg/ml dox) vs untreated
Procedure, shortened: as §1

SK-N-AS cells [4] = assay: Tumor growth of SK-N-AS cells injected subcutaneously into athymic nude mice; assay type: in vivo, human; conditions: SK-N-AS cells s.c., dox-diet
Procedure, shortened: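 SK-N-AS cells carry rtTA plus dox-inducible vector, wild-type or PHD-mutant Chd5. 1.6 × 10^6 cells mixed with Matrigel are injected s.c. into irradiated athymic nude mice. One cohort gets normal diet; the other gets dox diet from two days before injection onward. A blinded observer measures tumours. Read-outs are fold increase in tumour volume over 17 days (mean ± S.E.M.) and percentage change, dox-treated versus untreated.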

[5] = test system: recombinant tandem PHDs of Chd5; assay: Biotinylated histone peptide pull-down with recombinant Chd5 PHDs; assay type: binding, mouse; conditions: biotinylated histone peptides; in vitro pull-down
chromatin = assay: Chromatin fractions from cells expressing Flag-tagged Chd5; assay type: cell-based

Question: For “D415A: Chd5 mutant compromised for H3 binding”, which “effect on mef proliferation” value (mefs) is on record?
Answer: defective in their ability to inhibit proliferation

Question: “G355A: Chd5 mutant compromised for H3 binding” was tested. Which “effect on mef proliferation” value (mefs) did it give?
Answer: defective in their ability to inhibit proliferation

Question: What about the “effect on Chd5 target gene expression in mefs” value (“effect … in mefs” below) [1] of the same molecule?
Answer: not able to inhibit expression of Chd5-bound loci

Question: What does the source list for “D346A: Chd5-PHD1 single amino acid mutant; H3-binding-competent”?
Answer: pull-down by H3 peptide of Flag-tagged Chd5 (H3 peptide): are pulled down by H3 peptide; cell morphology / differentiation (SK-N-AS cells [2]): intermediate differentiation phenotype; cell morphology / differentiation (SK-N-AS cells [2]; listed as Chd5-D346A): partially-differentiated morphology; relative efficiency of H3 binding (unmodified H3): bind H3 more efficiently than PHD1-D361A, PHD2-D434A, and PHD2-D415A; effect on mef proliferation (mefs): inhibited proliferation to an extent comparable to that of wild-type Chd5; also recorded: inhibit proliferation; effect on mef proliferation (mefs; listed as Chd5-PHD1-D346A): inhibits cellular proliferation; binding to H3K4me0 peptide (pull-down) (H3K4me0 peptide): binds the H3K4me0 peptide; reduction of SK-N-AS proliferation (SK-N-AS cells [3]): about 17%; effect on SK-N-AS proliferation (SK-N-AS cells [3]): inhibited proliferation; effect on SK-N-AS proliferation (SK-N-AS cells [3]; listed as Chd5-PHD1-D346A): inhibits cellular proliferation; effect on Chd5 target gene expression in mefs [1]: repress target gene expression; also recorded: inhibit expression of several Chd5-bound genes

Question: How did the “cell morphology / differentiation” value (SK-N-AS cells [2]) turn out when “D434A: Chd5-PHD2 single amino acid mutant compromised for H3 binding” was run?
Answer: classic stem-like neuroblastoma morphology with proliferative foci

Question: And the MAP2 expression (SK-N-AS cells [2])?
Answer: lower expression

Question: What about the “effect on mef proliferation” value (mefs) of the same molecule?
Answer: defective in their ability to inhibit proliferation

Question: And the “effect on mef proliferation” value (mefs; listed as Chd5-PHD2-D434A)?
Answer: fail to do so

Question: What about the “binding to H3K4me0 peptide (pull-down)” value (H3K4me0 peptide) of the same molecule?
Answer: compromised binding

Question: And the “effect … in mefs” value [1]?
Answer: fail to do so; also recorded: not able to inhibit expression of Chd5-bound loci

Question: And the “effect on tumor growth” value (SK-N-AS cells [4])?
Answer: failed to reduce tumor growth

Question: With “unmodified H3 (1–21) peptide: biotinylated histone H3 (1–21) peptide” as the molecule, how does the “binding to recombinant tandem PHDs of Chd5 (pull-down)” value [5] read?
Answer: bind

Question: Which “cell morphology / differentiation” value (SK-N-AS cells [2]) does the source give for “D361A: Chd5-PHD1 single amino acid mutant compromised for H3 binding” here?
Answer: classic stem-like neuroblastoma morphology with proliferative foci

Question: And the MAP2 expression (SK-N-AS cells [2])?
Answer: lower expression

Question: What about the “effect on mef proliferation” value (mefs) of the same molecule?
Answer: defective in their ability to inhibit proliferation

Question: And the “effect on mef proliferation” value (mefs; listed as Chd5-PHD1-D361A)?
Answer: fail to do so

Question: And the “binding to H3K4me0 peptide (pull-down)” value (H3K4me0 peptide)?
Answer: compromised binding

Question: What about the “effect on SK-N-AS proliferation” value (SK-N-AS cells [3]) of the same molecule?
Answer: no such effects are observed

Question: And the “effect … in mefs” value [1]?
Answer: fail to do so; also recorded: not able to inhibit expression of Chd5-bound loci

Question: What about the “effect on tumor growth” value (SK-N-AS cells [4]) of the same molecule?
Answer: failed to reduce tumor growth

Question: With “D346A/D434A: Chd5 double mutant, PHD1-D346A and PHD2-D434A” as the molecule, how does the “effect on mef proliferation” value (mefs) read?
Answer: fail to do so

Question: What about the “effect … in mefs” value [1] of the same molecule?
Answer: fail to do so

Question: Which “effect on mef proliferation” value (mefs) does the source give for `C[C@H]1c2cccc(O)c2C(=O)C2=C(O)[C@]3(O)C(=O)C(C(N)=O)=C(O)[C@@H](N(C)C)[C@@H]3[C@@H](O)[C@@H]21` [doxycycline, reference compound] here?
Answer: no significant effect

Question: “wild-type Chd5: full-length mouse Chd5 (chromodomain helicase DNA-binding protein 5)” was tested. Which “pull-down by H3 peptide of Flag-tagged Chd5” value (H3 peptide) did it give?
Answer: are pulled down by H3 peptide

Question: What about the “cell morphology / differentiation” value (SK-N-AS cells [2]) of the same molecule?
Answer: flat epithelial-like morphology; also recorded: differentiated cellular morphology

Question: What about the MAP2 expression (SK-N-AS cells [2]) of the same molecule?
Answer: increased expression; also recorded: increase in MAP2 expression

Question: And the “effect on mef proliferation” value (mefs)?
Answer: inhibited proliferation; also recorded: inhibits cellular proliferation

Question: And the “inhibition of proliferation in mefs” value (mefs; dox-induced, see Figure 3A)?
Answer: 54%

Question: What about the association with chromatin (chromatin) of the same molecule?
Answer: associated with chromatin

Question: And the “reduction of SK-N-AS proliferation” value (SK-N-AS cells [3])?
Answer: about 17%

Question: And the “effect on SK-N-AS proliferation” value (SK-N-AS cells [3])?
Answer: inhibited proliferation; also recorded: inhibits cellular proliferation

Question: What about the “effect … in mefs” value [1] of the same molecule?
Answer: repress target gene expression

Question: And the “effect … in mefs” value ([1]; listed as Chd5)?
Answer: inhibits expression of the oncogenic PcG protein Bmi1

Question: What about the “effect on tumor growth” value (SK-N-AS cells [4]) of the same molecule?
Answer: reduces tumorigenesis in vivo much more efficiently

Question: “PHD2: individual PHD of Chd5, PHD2 (408–465) (GGCEEEEDDHMEFCRVCKDGGELLCCDACPSSYHLHCLNPPLPEIPNGEWLCPRCTCP; PHD2; UniProt A2A8L1 408-465, looked up, fragment)” was tested. Which “binding to H3K4me0 peptide (pull-down)” value (H3K4me0 peptide) did it give?
Answer: same binding preference for H3K4me0; also recorded: highest affinity

Question: How did the “effect on mef proliferation” value (mefs) turn out when “W384A: H3-binding-competent Chd5-PHD mutant” was run?
Answer: inhibited proliferation to an extent comparable to that of wild-type Chd5; also recorded: inhibit proliferation

Question: And the “effect … in mefs” value [1]?
Answer: inhibit expression of several Chd5-bound genes

Question: For “PHD1: individual PHD of Chd5, PHD1 (345–403) (QDYCEVCQQGGEIILCDTCPRAYHLVCLDPELEKAPEGKWSCPHCEKEGIQWEPKDDDE; PHD1; UniProt A2A8L1 345-403, looked up, fragment)”, which “binding to H3K4me0 peptide (pull-down)” value (H3K4me0 peptide) is on record?
Answer: same binding preference for H3K4me0

Question: What does the source list for “C432W: Chd5 mutant compromised for H3 binding”?
Answer: effect on mef proliferation (mefs): defective in their ability to inhibit proliferation; effect on Chd5 target gene expression in mefs [1]: not able to inhibit expression of Chd5-bound loci
